Test results reported in PubChem BioAssay AID463079 (The Scripps Research Institute Molecular Screening Center, 2010).
In all, about 330,000 compounds went through this assay and about 2,000 (0.61%) were called active. This is one part of a sample in which actives are shown more often than they occur. Values without a mark were called inactive.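 How the source made its calls: active means inhibition above that plate's mean sample inhibition plus 3 SD (cut at about 26% in these data); inactive means the rest.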

assay: nonselective Gq signaling inhibition in CHO cells – cell-based, fluorescence, Fluo-8 calcium dye, counter-screen for OX1R antagonist project, primary screen (AID 463079); conditions: parental CHO-K1, ATP-induced calcium, Fluo-8 fluorescence; at 5.6 µM; active compounds read high;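 further: 0% = ATP-challenged DMSO wells and 100% = DMSO wells without ATP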
Outline: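 Test system: parental CHO cells; detection: calcium-sensitive Fluo-8 fluorescence; evaluation: percent inhibition of calcium signal; also added: ATP as calcium-mobilizing challenge; repeats: one well per compound; control set: ATP-challenged DMSO wells low, unchallenged DMSO wells high; compound: single nominal dose of 5.6 µM per compound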

| SMILES | inhibition |
| --- | --- |
| c1ccc(CC2CCCCN2)cc1 (stereo not given) | -2.34% |
| CN(C)S(=O)(=O)c1cc(C(=O)N2CCC(C(=O)O)(c3ccccc3)CC2)ccc1Cl | -3.89% |
| O=C1NC(=O)C(CCc2ccccn2)(Cc2cccc(Cl)c2Cl)C(=O)N1c1ccc(Br)cc1 (stereo not given) | -47.9% |
| COC(=O)N(c1ccc(OC)cc1)P1(=S)OCCC(C)O1 (stereo not given) | -5.5% |
| Nc1ccc([N+](=O)[O-])cc1 | -2.28% |
| ClC(Cl)(Cl)c1ccccc1 | 2.74% |
| CN1CCC(N(C)Cc2cccnc2)CC1 | -10.6% |
| O=C(CSC1c2ccccc2-c2ccccc21)N/N=C/c1ccccc1 | -10.8% |
| O=C1C2(Cl)C3(Cl)C4(Cl)C(Cl)(Cl)C5(Cl)C3(Cl)C1(Cl)C5(Cl)C24Cl (stereo not given) | 48.6% (active) |
| CCN(CC)C(=O)c1ccc(NC(=O)c2cc(-n3cnnc3)ccc2Cl)cc1 | -4.65% |
| CCN(CC)P(=O)(Oc1cccc(C)c1)N(CC)CC | -16.2% |
| CC1=C(C(=O)Nc2ccccc2)S(=O)(=O)CCO1 | -5.31% |
| CCCCCCCCCCCCn1ccc(=N)cc1 | 40% (active) |
| CCOC(=O)c1c(C)c(C(=O)N2CCC3(CC2)OCCO3)c(C)n1CC | -3.29% |
| Cc1cccc(OP(=O)(Oc2cccc(C)c2)OC(c2ccccc2)C(F)(F)F)c1 (stereo not given) | 43% (active) |
